In publication PMC9064899 (The FEBS journal, 2021):
Changes are numbered by the printed parent chain. Each block holds one molecule with its values, some of them ahead of it.

Legend:
[1] = tested on: UBIAD1-deficient FIXgla-PC/HEK293 reporter cells; assay: VKD carboxylation of FIXgla-PC supported by K vitamins in UBIAD1-knockout cells; assay type: cell-based, human; conditions: for support of VKD carboxylation of reporter protein: UBIAD1-deficient (knockout) FIXgla-PC/HEK293 cells
Summary of the method: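 Ubiad1-knockout FIXgla-PC/HEK293 reporter cells were cultured for 24 h with increasing concentrations of vitamin K1, MK-4, vitamin K3, or menaquinones with 1–4 or 7 isoprene units. K vitamin stocks were made in polyethoxylated castor oil. Carboxylated FIXgla-PC was determined by ELISA, and half-maximal stimulation concentration (EC50) came from curve fitting. Mean ± SD.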

mutant zebrafish = conditions: L65Q mutant zebrafish; cited from earlier work
UBIAD1 = target: T1, UBIAD1 (Homo sapiens, UniProt Q9Y5Z9); assay: UBIAD1 activity with exogenous isoprenyl pyrophosphates in statin-blocked cells; assay type: cell-based; conditions: 1 μM vitamin K3, 10 μM atorvastatin or simvastatin, 20 μM GPP, FPP or GGPP
T1 sequence (Q9Y5Z9 1-338): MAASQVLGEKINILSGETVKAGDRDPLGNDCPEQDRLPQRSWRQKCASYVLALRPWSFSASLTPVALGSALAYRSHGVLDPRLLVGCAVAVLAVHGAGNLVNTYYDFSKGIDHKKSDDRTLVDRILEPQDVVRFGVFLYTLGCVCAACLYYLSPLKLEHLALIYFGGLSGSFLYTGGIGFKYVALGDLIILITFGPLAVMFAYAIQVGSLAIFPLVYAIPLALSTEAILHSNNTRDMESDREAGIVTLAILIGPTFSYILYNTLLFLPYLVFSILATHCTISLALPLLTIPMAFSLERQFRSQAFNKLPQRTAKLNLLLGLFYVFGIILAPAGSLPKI
Summary of the method: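 FIXgla-PC/HEK293 reporter cells were pre-incubated for 12 h with 10 μM atorvastatin or simvastatin to block endogenous isoprenyl pyrophosphate. Medium then contained 1 μM vitamin K3, statin (10 μM) and 20 μM GPP, FPP or GGPP as side-chain substrate. Carboxylated FIXgla-PC was quantified by ELISA and normalized to GGPP (100%). Mean ± SD, n=3 independent experiments.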

[2] = tested on: FIXgla-PC/HEK293 reporter cells; assay: Inhibition of vitamin K1-supported VKD carboxylation; assay type: cell-based, human; conditions: 5 μM vitamin K1 as substrate, 24 hours
Summary of the method: (§1)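 HEK293 cells stably expressing FIXgla-PC (protein C whose Gla domain is replaced by that of factor IX), grown in DMEM/F12 with 10% FBS. Vitamin K stocks are made in polyethoxylated castor oil. Cells are cultured with vitamin K for 24 h. The medium is collected and used directly in an ELISA for carboxylated FIXgla-PC, with an anti-carboxylated FIX Gla-domain mAb, HRP anti-protein C and ABTS substrate.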

[3] = tested on: FIXgla-PC/HEK293 reporter cells; assay: Inhibition of vitamin K3-supported VKD carboxylation; assay type: cell-based, human; conditions: 1 μM vitamin K3 as substrate, 24 hours
Summary of the method: as §1

UBIAD1 G186R = target: T2, UBIAD1 G186R (Homo sapiens, UniProt Q9Y5Z9, G186R); assay: GGPP recognition by UBIAD1 variant; assay type: cell-based; conditions: 1 μM vitamin K3, statin-blocked mevalonate pathway
T2 sequence (Q9Y5Z9 1-338 G186R): T1 sequence (Q9Y5Z9 1-338) with G186R
Summary of the method: (§2)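 Ubiad1-knockout FIXgla-PC/HEK293 cells were transiently transfected with wild-type or mutant UBIAD1. At 24 h they were pre-treated with 10 μM atorvastatin for 3 h. They were then given 1 μM vitamin K3, 10 μM atorvastatin and increasing GGPP for 24 h. Carboxylated FIXgla-PC was read by ELISA, and GGPP EC50 came from a curve fit. Mean ± SD.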

UBIAD1 K181A = target: T3, UBIAD1 K181A (Homo sapiens, UniProt Q9Y5Z9, K181A); assay: GGPP recognition by UBIAD1 variant; assay type: cell-based; conditions: 1 μM vitamin K3, statin-blocked mevalonate pathway
T3 sequence (Q9Y5Z9 1-338 K181A): T1 sequence (Q9Y5Z9 1-338) with K181A
Summary of the method: as §2

kidneys = kidneys of atorvastatin-treated mice; cited from earlier work
[4] = tested on: FIXgla-PC/HEK293 reporter cells; assay: VKD carboxylation of reporter protein FIXgla-PC supported by K vitamins; assay type: cell-based, human; conditions: intact FIXgla-PC/HEK293 cells, 0.015 nM to 1000 nM, 24 hours
Summary of the method: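 Intact FIXgla-PC/HEK293 cells (stable reporter: protein C with factor IX Gla domain) were grown in DMEM/F12 with 10% FBS. They were incubated for 24 h with vitamin K1, MK-4, vitamin K3 or MK-1/2/3/4/7 at 0.015 nM to 1000 nM, from stocks in polyethoxylated castor oil. Carboxylated reporter was measured by ELISA (anti-carboxylated FIXgla capture, HRP anti-protein C, ABTS).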

SMILES: CC1=C(C/C=C(\C)CCC[C@H](C)CCC[C@H](C)CCCC(C)C)C(=O)c2ccccc2C1=O [vitamin K1, phylloquinone]
support of VKD carboxylation of reporter protein [1]: efficiently support VKD carboxylation | rescue of the vascular phenotype (mutant zebrafish): 6%

support of VKD carboxylation as side chain source (UBIAD1): support VKD carboxylation
SMILES: CC(C)=CCC/C(C)=C/COP(=O)(O)OP(=O)(O)O [GPP, geranyl pyrophosphate]

support of VKD carboxylation as side chain source (UBIAD1): support VKD carboxylation
SMILES: CC(C)=CCC/C(C)=C/CC/C(C)=C/COP(=O)(O)OP(=O)(O)O [FPP, farnesyl pyrophosphate]

SMILES: CCC(C)(C)C(=O)O[C@H]1C[C@@H](C)C=C2C=C[C@H](C)[C@H](CC[C@@H]3C[C@@H](O)CC(=O)O3)[C@H]21 [simvastatin]
effect on vitamin K1-supported carboxylation [2]: do not affect vitamin K1-supported carboxylation | inhibition of VKD carboxylation [3]: dose-response inhibition of VKD carboxylation

increase of EC50 value of GGPP vs wild-type (UBIAD1 G186R): 5 fold | increase of EC50 value of GGPP vs wild-type (UBIAD1 K181A): 5 fold | support of VKD carboxylation as side chain source (UBIAD1): support VKD carboxylation
SMILES: CC(C)=CCC/C(C)=C/CC/C(C)=C/CC/C(C)=C/COP(=O)(O)OP(=O)(O)O [GGPP, geranylgeranyl pyrophosphate]

SMILES: CC(C)c1c(C(=O)Nc2ccccc2)c(-c2ccccc2)c(-c2ccc(F)cc2)n1CC[C@@H](O)C[C@@H](O)CC(=O)O [atorvastatin]
reduction of MK-4 production (kidneys): ~ 45% | effect on vitamin K1-supported carboxylation [2]: do not affect vitamin K1-supported carboxylation | inhibition of VKD carboxylation [3]: dose-response inhibition of VKD carboxylation

SMILES: CC(C)=CCC1=C(C)C(=O)c2ccccc2C1=O [MK-1]
support of VKD carboxylation of reporter protein [1]: unable to support VKD carboxylation

SMILES: CC(C)=CCC/C(C)=C/CC/C(C)=C/CC/C(C)=C/CC1=C(C)C(=O)c2ccccc2C1=O [MK-4, menaquinone-4]
support of VKD carboxylation of reporter protein [4]: efficiently support VKD carboxylation | support of VKD carboxylation of reporter protein [1]: efficiently support VKD carboxylation | rescue of the vascular phenotype (mutant zebrafish): 58%

SMILES: CC(C)=CCC/C(C)=C/CC/C(C)=C/CC/C(C)=C/CC/C(C)=C/CC/C(C)=C/CC/C(C)=C/CC1=C(C)C(=O)c2ccccc2C1=O [MK-7]
support of VKD carboxylation of reporter protein [4]: efficiently support VKD carboxylation | carboxylation efficiency relative to MK-4 ([1]; MK-7 higher than MK-4): about 3 fold | EC50 ([1]; read-out: EC50 (half-maximal stimulation concentration) of K vitamins for VKD carboxylation, UBIAD1-deficient FIXgla-PC/HEK293 cells): 2.3 nM
